ChEMBL document CHEMBL4689842, “EUbOPEN Chemogenomics Library wave 1” (2021)

Test system: U2OS
Assay: Multiplex assay against U2OS
Assay type: toxicity, cell-based
Details: human
How it was run: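 With compound added, live cells were imaged on a CQ1 microscope at 37°C and 5% CO2; staining with Hoechst33342, BioTracker Green Microtubule Cytoskeleton Dye, MitoTracker Red and Annexin V Alexa Fluor 680 had been done at seeding. The CellPathfinder machine-learning gating scheme split cells into Hoechst high-intensity objects or normal cells, normal cells into healthy, pyknosed or fragmented nuclei, and pyknosed cells into mitotic or apoptotic. The tubulin, mitochondrial-mass and membrane-permeability phenotypes are per cents of healthy-nucleus cells.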

[1] = 12 h, 1 µM, compound concentration 1 uM, replicate 1
[2] = 12 h, 1 µM, compound concentration 1 uM, replicate 2
[3] = 12 h, 10 µM, compound concentration 10 uM, replicate 1
[4] = 12 h, 10 µM, compound concentration 10 uM, replicate 2
[5] = 24 h, 1 µM, compound concentration 1 uM, replicate 1
[6] = 24 h, 1 µM, compound concentration 1 uM, replicate 2
[7] = 24 h, 10 µM, compound concentration 10 uM, replicate 1
[8] = 24 h, 10 µM, compound concentration 10 uM, replicate 2
[9] = 48 h, 1 µM, compound concentration 1 uM, replicate 1
[10] = 48 h, 1 µM, compound concentration 1 uM, replicate 2
[11] = 48 h, 10 µM, compound concentration 10 uM, replicate 1
[12] = 48 h, 10 µM, compound concentration 10 uM, replicate 2

CN1CCN(Cc2ccc(Nc3ncc(Cl)c(Nc4ccccc4S(=O)(=O)N(C)C)n3)cc2)CC1 [DUBERMATINIB]
Population Apoptotic (%) [1]: 73% | Population Fragmented Nuclei (%) [1]: 20% | Population Healthy Nuclei (%) [1]: 51% | Population Hoechst High Intensity Objects (%) [1]: 11% | Population Membrane Permeable-Phenotype (%) [1]: 6% | Population Mitochondria Different-Phenotype (%) [1]: 9% | Population Mitotic Cells (%) [1]: 26% | Population Normal (%) [1]: 88% | Population Pyknosed Nuclei (%) [1]: 27% | Population Tubulin-Different-Phenotype (%) [1]: 6% | Total Cell Count [1]: 172 | Population Apoptotic (%) [2]: 100% | Population Fragmented Nuclei (%) [2]: 13% | Population Healthy Nuclei (%) [2]: 83% | Population Hoechst High Intensity Objects (%) [2]: 10% | Population Membrane Permeable-Phenotype (%) [2]: 4% | Population Mitochondria Different-Phenotype (%) [2]: 16% | Population Mitotic Cells (%) [2]: 0% | Population Normal (%) [2]: 89% | Population Pyknosed Nuclei (%) [2]: 2% | Population Tubulin-Different-Phenotype (%) [2]: 11% | Total Cell Count [2]: 65 | Population Apoptotic (%) [3]: 78% | Population Fragmented Nuclei (%) [3]: 25% | Population Healthy Nuclei (%) [3]: 44% | Population Hoechst High Intensity Objects (%) [3]: 12% | Population Membrane Permeable-Phenotype (%) [3]: 9% | Population Mitochondria Different-Phenotype (%) [3]: 40% | Population Mitotic Cells (%) [3]: 21% | Population Normal (%) [3]: 87% | Population Pyknosed Nuclei (%) [3]: 29% | Population Tubulin-Different-Phenotype (%) [3]: 28% | Total Cell Count [3]: 140 | Population Apoptotic (%) [4]: 73% | Population Fragmented Nuclei (%) [4]: 45% | Population Healthy Nuclei (%) [4]: 31% | Population Hoechst High Intensity Objects (%) [4]: 9% | Population Membrane Permeable-Phenotype (%) [4]: 28% | Population Mitochondria Different-Phenotype (%) [4]: 38% | Population Mitotic Cells (%) [4]: 26% | Population Normal (%) [4]: 90% | Population Pyknosed Nuclei (%) [4]: 22% | Population Tubulin-Different-Phenotype (%) [4]: 42% | Total Cell Count [4]: 91 | Population Apoptotic (%) [5]: 88% | Population Fragmented Nuclei (%) [5]: 29% | Population Healthy Nuclei (%) [5]: 45% | Population Hoechst High Intensity Objects (%) [5]: 10% | Population Membrane Permeable-Phenotype (%) [5]: 11% | Population Mitochondria Different-Phenotype (%) [5]: 14% | Population Mitotic Cells (%) [5]: 11% | Population Normal (%) [5]: 90% | Population Pyknosed Nuclei (%) [5]: 25% | Population Tubulin-Different-Phenotype (%) [5]: 4% | Total Cell Count [5]: 188 | Population Apoptotic (%) [6]: 0% | Population Fragmented Nuclei (%) [6]: 11% | Population Healthy Nuclei (%) [6]: 83% | Population Hoechst High Intensity Objects (%) [6]: 6% | Population Membrane Permeable-Phenotype (%) [6]: 4% | Population Mitochondria Different-Phenotype (%) [6]: 36% | Population Mitotic Cells (%) [6]: 100% | Population Normal (%) [6]: 93% | Population Pyknosed Nuclei (%) [6]: 4% | Population Tubulin-Different-Phenotype (%) [6]: 14% | Total Cell Count [6]: 70 | Population Apoptotic (%) [7]: 84% | Population Fragmented Nuclei (%) [7]: 38% | Population Healthy Nuclei (%) [7]: 24% | Population Hoechst High Intensity Objects (%) [7]: 19% | Population Membrane Permeable-Phenotype (%) [7]: 4% | Population Mitochondria Different-Phenotype (%) [7]: 45% | Population Mitotic Cells (%) [7]: 15% | Population Normal (%) [7]: 80% | Population Pyknosed Nuclei (%) [7]: 37% | Population Tubulin-Different-Phenotype (%) [7]: 22% | Total Cell Count [7]: 150 | Population Apoptotic (%) [8]: 95% | Population Fragmented Nuclei (%) [8]: 30% | Population Healthy Nuclei (%) [8]: 33% | Population Hoechst High Intensity Objects (%) [8]: 14% | Population Membrane Permeable-Phenotype (%) [8]: 55% | Population Mitochondria Different-Phenotype (%) [8]: 55% | Population Mitotic Cells (%) [8]: 4% | Population Normal (%) [8]: 85% | Population Pyknosed Nuclei (%) [8]: 36% | Population Tubulin-Different-Phenotype (%) [8]: 65% | Total Cell Count [8]: 87 | Population Apoptotic (%) [9]: 82% | Population Fragmented Nuclei (%) [9]: 29% | Population Healthy Nuclei (%) [9]: 44% | Population Hoechst High Intensity Objects (%) [9]: 8% | Population Membrane Permeable-Phenotype (%) [9]: 8% | Population Mitochondria Different-Phenotype (%) [9]: 28% | Population Mitotic Cells (%) [9]: 17% | Population Normal (%) [9]: 91% | Population Pyknosed Nuclei (%) [9]: 25% | Population Tubulin-Different-Phenotype (%) [9]: 11% | Total Cell Count [9]: 217 | Population Apoptotic (%) [10]: 100% | Population Fragmented Nuclei (%) [10]: 16% | Population Healthy Nuclei (%) [10]: 78% | Population Mitochondria Different-Phenotype (%) [10]: 37% | Population Mitotic Cells (%) [10]: 0% | Population Pyknosed Nuclei (%) [10]: 4% | Population Tubulin-Different-Phenotype (%) [10]: 17% | Total Cell Count [10]: 87 | Population Apoptotic (%) [11]: 92% | Population Fragmented Nuclei (%) [11]: 40% | Population Healthy Nuclei (%) [11]: 8% | Population Hoechst High Intensity Objects (%) [11]: 30% | Population Membrane Permeable-Phenotype (%) [11]: 33% | Population Mitochondria Different-Phenotype (%) [11]: 50% | Population Mitotic Cells (%) [11]: 7% | Population Normal (%) [11]: 69% | Population Pyknosed Nuclei (%) [11]: 51% | Population Tubulin-Different-Phenotype (%) [11]: 33% | Total Cell Count [11]: 146 | Population Apoptotic (%) [12]: 85% | Population Fragmented Nuclei (%) [12]: 24% | Population Healthy Nuclei (%) [12]: 49% | Population Hoechst High Intensity Objects (%) [12]: 20% | Population Membrane Permeable-Phenotype (%) [12]: 80% | Population Mitochondria Different-Phenotype (%) [12]: 84% | Population Mitotic Cells (%) [12]: 14% | Population Normal (%) [12]: 79% | Population Pyknosed Nuclei (%) [12]: 26% | Population Tubulin-Different-Phenotype (%) [12]: 76% | Total Cell Count [12]: 104
